Most compounds without a hit are left out; they make up all but 0.63% or so of the library.
STK33 inh: inhibitors of human STK33 kinase. Q9BYT3. purified STK33, MBP phosphorylation, ADP-Glo luminescence. inhibition, % at 10 µM. 320,000 compounds, 0.073% hits;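 active means inhibition at or above 25%, using the most active replicate where run in duplicate; inactive means inhibition below 25%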
Target sequence (Q9BYT3 whole entry, looked up): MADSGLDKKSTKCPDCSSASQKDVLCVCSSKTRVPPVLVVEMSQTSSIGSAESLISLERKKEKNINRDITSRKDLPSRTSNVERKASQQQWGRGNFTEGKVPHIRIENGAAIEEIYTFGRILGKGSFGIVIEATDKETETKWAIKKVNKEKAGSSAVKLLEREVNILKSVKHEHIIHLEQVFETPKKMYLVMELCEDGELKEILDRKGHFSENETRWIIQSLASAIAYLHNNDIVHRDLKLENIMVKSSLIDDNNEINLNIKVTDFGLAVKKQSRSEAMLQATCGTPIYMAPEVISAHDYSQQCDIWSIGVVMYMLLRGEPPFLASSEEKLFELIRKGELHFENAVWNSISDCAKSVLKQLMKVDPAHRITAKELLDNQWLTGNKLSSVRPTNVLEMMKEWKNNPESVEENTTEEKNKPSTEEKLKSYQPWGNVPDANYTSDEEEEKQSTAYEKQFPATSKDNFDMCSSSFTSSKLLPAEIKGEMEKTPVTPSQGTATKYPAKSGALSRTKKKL
DSG3 Ab inh: inhibitors of pemphigus antibody binding to human desmoglein-3. binding (percent of control), % at 10 µM. P32926. DSG3-coupled beads, scFv-anti-DSG3-GFP binding, flow cytometry; active compounds read low. 310,000 compounds, 0.48% hits;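 active means binding more than 3 SD below its plate's average and above zero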;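 further: hits lower antibody fragment binding to DSG3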
MT1-MMP act inh: MT1-MMP (human) activation inhibition; P50281; HT1080 RFP-PRO-GFP cells, GFP/RFP ratio fluorescence, overnight; percent of plate control window, DMSO zero; GFP/RFP ratio change, % at 20 µM; 360,000 compounds, 0.061% hits; AID 651647;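 active means GFP/RFP ratio change of at least 30% with cell ATP level not reduced by more than half and red fluorescence within 50% of control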
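Assay system: RFP-PRO-GFP reporter HT1080 cells; read-out basis: GFP/RFP fluorescence ratio; benchmarks: DMSO wells and RFP-L50D-GFP cells; doses: 20 µM single dose, 1% DMSO; schedule: overnight cell settling, then overnight compound exposure, 37 °C, 5% CO2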
GSK3beta inhib: blocks human GSK3beta kinase activity; P49841; GST-GSK3beta kinase, ADP-Glo luminescence, 60 min; active compounds read low; activity score (negative = inhibition), % at 10 µM; 300,000 compounds, 0.038% hits; AID 2097;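 active means more than half of replicate wells score below -50%, meaning over 50% inhibition versus plate controls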
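Test system – GST-tagged human GSK3beta kinase, cell-free · Incubation – 60 min enzyme reaction, room temperature · Signal – ADP-Glo luminescence · Also added – peptide substrate and ATP at 25 µM · Controls – DMSO neutral wells and GW8510 at 20 µM as positive · Buffer or medium – Tris/MgCl2 kinase buffer · Measure – Luminescence-derived activity versus plate DMSO and GW8510 wells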
GSK3A inh: blocks human GSK-3 alpha kinase; P49840; ADP-Glo luminescence, 60 min; inhibition, % at 10 µM; 320,000 compounds, 0.1% hits; AID 2650;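 active means more than half of replicates show inhibition above 20%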;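 further: GST-tagged GSK-3 alpha with peptide substrate and 25 µM ATP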
MT1-MMP conf: validation of inhibitors of human MT1-MMP activation | shares compounds with MT1-MMP act inh | HT1080 RFP-PRO-GFP cells, GFP and RFP fluorescence ratio, overnight | inhibition, % at 20 µM | 200 compounds, 10% hits | AID 652235;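 active means inhibition of at least 50% in the primary cell screen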
Numbers stand for hits; 0 = inactive; - = no result shown.

SMILES | STK33 inh | DSG3 Ab inh | MT1-MMP act inh | GSK3beta inhib | GSK3A inh | MT1-MMP conf
CN1C(=O)C(=Cc2ccc(Sc3ccccc3)o2)C(=O)N(C)C1=O | 0 | 0 | 32.7 | 0 | 0 | 0
COc1cc2c(cc1OC)-c1c(OC)c(OC)cc3c1[C@H](C2)N(C)CC3 | 0 | 0 | 50.4 | 0 | 0 | 0
COc1cccc(C(c2nnnn2C2CCCCC2)N2CCC3(CC2)C(=O)NCN3c2ccccc2)c1OC (configuration not stated) | - | - | 0 | - | - | -
CNc1ccc2nc3ccccc3[n+](C)c2c1 | 0 | 0 | 67.3 | 0 | 0 | 0
O=C1CC=C2C3CC4N(CCC45c4ccccc4N1C25)CC3=CCO (configuration not stated) | - | 0 | 0 | - | - | -
CCN(CC)c1ccc(N=Cc2c(O)n(Cc3ccco3)c(=O)[nH]c2=O)cc1 | 0 | - | 0 | 0 | 0 | -
C[N+]1=C(/C=C/Nc2ccccc2)C(C)(C)c2ccccc21 | 0 | 0 | 37.8 | 0 | 0 | 0
NC(=O)c1ccc(N=Cc2c(O)n(Cc3ccco3)c(=O)[nH]c2=O)cc1 | 0 | 79.5 | 0 | 0 | 0 | -
C[C@@]12CC[C@@H](c3cc4c(cc3C1)OCO4)N2c1ccccc1 | - | - | 0 | - | - | -
C[n+]1c2ccccc2nc2ccc(NCCO)cc21 | 0 | 0 | 55.1 | 0 | 0 | 0
OCCNc1c2c(nc3ccccc13)CCCC2 | 0 | 0 | 0 | 0 | 0 | -
CN(Cc1cccc(-c2ccncc2)c1)C(=O)Oc1ccccc1Cc1ccccc1 | - | - | 0 | - | - | -
CN1C(=O)C(=Cc2ccc(Sc3ccccc3)o2)C(=O)N(C)C1=S | 0 | 0 | 0 | 0 | 0 | -
CCCCCN1C(=O)c2cc(OC)ccc2[C@@]2(C(=O)OCC)Cc3cc(OC)ccc3[C@@H]12 | - | - | 0 | - | - | -
CCC(C)N1C(=O)/C(=C\c2ccc(N3CCCCCC3)cc2)C(=O)NC1=S (configuration not stated) | 0 | 0 | 33.5 | 0 | 0 | 0
